Measurements: ChEMBL document CHEMBL2086314, “Synthesis and anticonvulsant activity of new N-Mannich bases derived from 3-(2-fluorophenyl)- and 3-(2-bromophenyl)-pyrrolidine-2,5-diones. Part II” (Bioorg Med Chem, 2012)
Calls of active or inactive are those of the source. The calls are words filed in the database; no cut-off is given here.

Columns and labels:
Mus musculus [1] = experiment: Anticonvulsant activity in CF-1 albino mouse assessed as protection from maximal electric shock-induced seizures at 300 mg/kg, ip measured after 0.5 hrs; type: functional, organism-based; set-up: dose 300 mg/kg
How it was run: (§1)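 Male CF-1 mice dosed ip at 30, 100 or 300 mg/kg, suspension in 0.5% methylcellulose/water. MES: corneal electrodes primed with electrolyte containing anaesthetic, 50 mA, 60 Hz, 0.2 s. Examined 0.5 and 4 h after dosing. Value is the minimum dose protecting half or more of the animals.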

Mus musculus [2] = experiment: Anticonvulsant activity in ip dosed CF-1 albino mouse assessed as protection from maximal electric shock-induced seizures measured after 4 hrs; type: functional; conditions: read-out: MED; how it was run: as §1
Mus musculus [3] = experiment: Neurotoxicity in CF-1 albino mouse assessed as motor impairment at 300 mg/kg, ip measured after 0.5 hrs by rotarod test; type: toxicity, organism-based; set-up: dose 300 mg/kg, route intraperitoneal; conditions: in vivo
How it was run: (§2)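 Rotarod neurotoxicity in male CF-1 mice given ip doses of 30, 100 or 300 mg/kg (0.5% methylcellulose suspension), examined 0.5 and 4 h after dosing. Impairment means failing to hold balance on the rod for 1 min. Value is the minimum dose causing toxicity in half or more of the animals; response comments are recorded.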

Mus musculus [4] = experiment: Neurotoxicity in CF-1 albino mouse assessed as motor impairment at 300 mg/kg, ip measured after 4 hrs by rotarod test; type: toxicity, organism-based; set-up: dose 300 mg/kg, route intraperitoneal; conditions: in vivo; how it was run: as §2
Rattus norvegicus [5] = experiment: Anticonvulsant activity in Sprague-Dawley rat assessed as protection from maximum electric shock-induced seizures at 30 mg/kg, po measured after 0.25 hrs; type: functional
How it was run: (§3)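 Male Sprague–Dawley rats, four per group, given 30 mg/kg orally as a suspension in 0.5% methylcellulose/water. MES stimulus 150 mA, 60 Hz, 0.2 s via corneal electrodes. Tested at 0.25, 0.5, 1, 2 and 4 h; value is rats protected out of four.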

Rattus norvegicus [6] = experiment: Anticonvulsant activity in Sprague-Dawley rat assessed as protection from maximum electric shock-induced seizures at 30 mg/kg, po measured after 0.5 hrs; type: functional; how it was run: as §3
Rattus norvegicus [7] = experiment: Anticonvulsant activity in Sprague-Dawley rat assessed as protection from maximum electric shock-induced seizures at 30 mg/kg, po measured after 1 hr; type: functional; how it was run: as §3
Rattus norvegicus [8] = experiment: Anticonvulsant activity in Sprague-Dawley rat assessed as protection from maximum electric shock-induced seizures at 30 mg/kg, po measured after 2 hrs; type: functional; how it was run: as §3
Rattus norvegicus [9] = experiment: Anticonvulsant activity in Sprague-Dawley rat assessed as protection from maximum electric shock-induced seizures at 30 mg/kg, po measured after 4 hrs; type: functional; how it was run: as §3
Rattus norvegicus [10] = experiment: Neurotoxicity in Sprague-Dawley rat assessed as motor impairment at 30 mg/kg, po by rotarod test; type: toxicity, organism-based; set-up: dose 30 mg/kg, route oral; conditions: in vivo
How it was run: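 Male Sprague–Dawley rats, four animals, oral 30 mg/kg in 0.5% methylcellulose/water. Motor impairment on the rotarod (failure to keep balance for 1 min) assessed alongside MES at five times from 0.25 to 4 h.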

Rattus norvegicus [11] = experiment: Anticonvulsant activity in po dosed Sprague-Dawley rat assessed as protection from maximum electric shock-induced seizures; type: functional
How it was run: (§4)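 Male Sprague–Dawley rats dosed orally (0.5% methylcellulose suspension). MES 150 mA, 60 Hz, 0.2 s; rotarod impairment is failure to keep balance for 1 min. Groups of eight, at the previously estimated time of peak effect, with doses varied until at least three points fell in the 10–90% range. ED50/TD50 with 95% confidence intervals from regression; PI = TD50/ED50.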

[12] = Neurotoxicity in po dosed Sprague-Dawley rat assessed as motor impairment measured at time of peak effect by rotarod test; type: toxicity, organism-based; conditions: in vivo; how it was run: as §4
Rattus norvegicus [13] = species: Rattus norvegicus; experiment: Protective index, ratio of TD50 for Sprague-Dawley rat to ED50 for Sprague-Dawley rat assessed as protection from maximum electric shock-induced seizures; type: functional; how it was run: as §4
Rattus norvegicus [14] = experiment: Anticonvulsant activity in po dosed maximum electric shock-induced Sprague-Dawley rat assessed as time of peak effect; type: functional; how it was run: as §4
Mus musculus [15] = experiment: Anticonvulsant activity in CF-1 albino mouse assessed as protection against 6 Hz psychomotor seizure at 75 mg/kg, ip measured after 0.25 hrs; type: functional; conditions: route intraperitoneal
How it was run: (§5)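 6-Hz psychomotor seizure in male CF-1 mice, compound suspended in 0.5% methylcellulose/water, given ip (100 or 75 mg/kg). Corneal stimulation with 0.2 ms monopolar rectangular pulses at 6 Hz for 3 s, 32 mA, constant-current device. Protected if normal exploratory behaviour resumes within 10 s. Tested 0.25–4 h after dosing; value is mice protected out of four.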

Mus musculus [16] = experiment: Anticonvulsant activity in CF-1 albino mouse assessed as protection against 6 Hz psychomotor seizure at 75 mg/kg, ip measured after 0.5 hrs; type: functional; conditions: route intraperitoneal; how it was run: as §5
Mus musculus [17] = experiment: Anticonvulsant activity in CF-1 albino mouse assessed as protection against 6 Hz psychomotor seizure at 75 mg/kg, ip measured after 1 hr; type: functional; conditions: route intraperitoneal; how it was run: as §5
Mus musculus [18] = experiment: Anticonvulsant activity in CF-1 albino mouse assessed as protection against 6 Hz psychomotor seizure at 75 mg/kg, ip measured after 2 hrs; type: functional; conditions: route intraperitoneal; how it was run: as §5
Mus musculus [19] = experiment: Anticonvulsant activity in CF-1 albino mouse assessed as protection against 6 Hz psychomotor seizure at 75 mg/kg, ip measured after 4 hrs; type: functional; conditions: route intraperitoneal; how it was run: as §5
Mus musculus [20] = experiment: Anticonvulsant activity in ip dosed CF-1 albino mouse assessed as protection from maximal electric shock-induced seizures; type: functional
How it was run: (§6)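 ED50 and TD50 determined in male CF-1 mice after ip dosing (0.5% methylcellulose suspension) at the previously estimated time of peak effect. MES 50 mA, 60 Hz, 0.2 s. Groups of eight, with doses varied until at least three points fell between 10–90% protection or motor impairment. Regression gives ED50/TD50 with 95% confidence intervals; PI = TD50/ED50.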

[21] = Neurotoxicity in ip dosed CF-1 albino mouse assessed as motor impairment by rotarod test; type: toxicity, organism-based; conditions: in vivo
Mus musculus [22] = species: Mus musculus; experiment: Protective index, ratio of TD50 for CF-1 albino mouse to ED50 for CF-1 albino mouse assessed as protection from maximum electric shock-induced seizures; type: functional; how it was run: as §6
Mus musculus [23] = experiment: Anticonvulsant activity in ip dosed maximal electric shock-induced CF-1 albino mouse assessed as time of peak effect; type: functional; how it was run: as §6
Mus musculus [24] = experiment: Anticonvulsant activity in ip dosed CF-1 albino mouse assessed as protection from maximal electric shock-induced seizures measured after 0.5 hrs; type: functional; conditions: read-out: MED; how it was run: as §1
Mus musculus [25] = experiment: Neurotoxicity in CF-1 albino mouse assessed as myoclonic jerks at 100 mg/kg, ip measured after 0.5 hrs by rotarod test; type: toxicity, organism-based; set-up: dose 100 mg/kg, route intraperitoneal; conditions: in vivo
Mus musculus [26] = experiment: Anticonvulsant activity in ip dosed CF-1 albino mouse assessed as protection against subcutaneous pentylenetetrazol-induced seizures measured after 4 hrs; type: functional; conditions: read-out: MED
How it was run: (§7)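 scPTZ test in male CF-1 mice. Compound suspended in 0.5% methylcellulose/water, ip at 30, 100 or 300 mg/kg. Pentylenetetrazole 85 mg/kg (CD97, clonic seizures lasting at least 5 s) given subcutaneously at the test time, read at 0.5 and 4 h. Value is the minimum dose protecting half or more of the animals.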

Mus musculus [27] = experiment: Neurotoxicity in ip dosed CF-1 albino mouse assessed as motor impairment measured after 0.5 hrs by rotarod test; type: toxicity, organism-based; conditions: in vivo; how it was run: as §2
Mus musculus [28] = experiment: Anticonvulsant activity in ip dosed CF-1 albino mouse assessed as protection against subcutaneous pentylenetetrazol-induced seizures measured after 0.5 hrs; type: functional; conditions: read-out: MED; how it was run: as §7
Mus musculus [29] = experiment: Neurotoxicity in CF-1 albino mouse assessed as myoclonic jerks at 300 mg/kg, ip measured after 4 hrs by rotarod test; type: toxicity, organism-based; set-up: dose 300 mg/kg, route intraperitoneal; conditions: in vivo
Mus musculus [30] = experiment: Neurotoxicity in CF-1 albino mouse assessed as motor impairment, ip measured after 4 hrs by rotarod test; type: toxicity, organism-based; conditions: in vivo

O=C1CC(c2ccccc2Br)C(=O)N1CN1CCN(c2cccc(Cl)c2)CC1 (racemic)
Activity (Mus musculus [1]): inactive | minimal effective dose (Mus musculus [2]): 100 mg/kg | Activity (Mus musculus [3]): Non-toxic | Activity (Mus musculus [4]): Non-toxic | Activity (Rattus norvegicus [5]): 0% | Activity (Rattus norvegicus [6]): 25% | Activity (Rattus norvegicus [7]): 50% | Activity (Rattus norvegicus [8]): 100% | Activity (Rattus norvegicus [9]): 100% | Activity (Rattus norvegicus [10]): Non-toxic | ED50 (Rattus norvegicus [11]): 26.4 mg/kg | TD50 [12]: 126 mg/kg | Ratio TD50/ED50 (Rattus norvegicus [13]): 4.77 | Time (Rattus norvegicus [14]): 4 h | Activity (Mus musculus [15]): 25% | Activity (Mus musculus [16]): 25% | Activity (Mus musculus [17]): 25% | Activity (Mus musculus [18]): 25% | Activity (Mus musculus [19]): 25%

O=C1CC(c2ccccc2Br)C(=O)N1CN1CCN(c2ccc(F)cc2)CC1 (racemic)
Activity (Mus musculus [1]): inactive | minimal effective dose (Mus musculus [2]): 100 mg/kg | Activity (Mus musculus [3]): Non-toxic | Activity (Mus musculus [4]): Non-toxic | Activity (Rattus norvegicus [5]): 25% | Activity (Rattus norvegicus [6]): 25% | Activity (Rattus norvegicus [7]): 25% | Activity (Rattus norvegicus [8]): 50% | Activity (Rattus norvegicus [9]): 75% | Activity (Rattus norvegicus [10]): Non-toxic | ED50 (Rattus norvegicus [11]): 7.4 mg/kg | TD50 [12]: 62.4 mg/kg | Ratio TD50/ED50 (Rattus norvegicus [13]): 8.43 | Time (Rattus norvegicus [14]): 4 h | ED50 (Mus musculus [20]): 79.9 mg/kg | TD50 [21]: 466 mg/kg | Ratio TD50/ED50 (Mus musculus [22]): 5.83 | Time (Mus musculus [23]): 4 h

Cl.Cl.O=C1CC(c2ccccc2Br)C(=O)N1CN1CCN(CCO)CC1 (racemic)
minimal effective dose (Mus musculus [24]): 100 mg/kg | Activity (Mus musculus [25]): Toxic | minimal effective dose (Mus musculus [2]): 100 mg/kg | minimal effective dose (Mus musculus [26]): 300 mg/kg | MTC (Mus musculus [27]): 300 mg/kg | Activity (Mus musculus [4]): Non-toxic | minimal effective dose (Mus musculus [28]): 100 mg/kg | Activity (Mus musculus [29]): Toxic | Activity (Rattus norvegicus [5]): 25% | Activity (Rattus norvegicus [6]): 25% | Activity (Rattus norvegicus [7]): 0% | Activity (Rattus norvegicus [8]): 0% | Activity (Rattus norvegicus [9]): 25% | Activity (Rattus norvegicus [10]): Non-toxic

O=C1CC(c2ccccc2F)C(=O)N1CN1CCN(c2ccc(F)cc2)CC1 (racemic)
Activity (Mus musculus [1]): inactive | minimal effective dose (Mus musculus [2]): 30 mg/kg | Activity (Mus musculus [3]): Non-toxic | MTC (Mus musculus [30]): 300 mg/kg | Activity (Rattus norvegicus [5]): 0% | Activity (Rattus norvegicus [6]): 0% | Activity (Rattus norvegicus [7]): 0% | Activity (Rattus norvegicus [8]): 25% | Activity (Rattus norvegicus [9]): 50% | Activity (Rattus norvegicus [10]): Non-toxic | ED50 (Mus musculus [20]): 101 mg/kg | TD50 [21]: 166 mg/kg | Ratio TD50/ED50 (Mus musculus [22]): 1.65 | Time (Mus musculus [23]): 4 h
